{
  "source": "paper PMC3654042",
  "about": "(Environmental toxicology, 2012)",
  "key": {"[1]": {"tested_on": "human lung cancer A549 cells", "experiment": "Cell viability", "assay_type": "cell-based", "settings": "for cell degeneration: A549 cells, 1–200 µM, 48 h", "method_in_brief": "(§1)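 A549 cells grown in DMEM/F12 with 10% heat-inactivated FBS and penicillin/streptomycin at 37°C, 5% CO2, trypsinized at 80–90% confluence, and seeded in 96-well plates. Treated with test compound (1–200 µM, acetone vehicle, 1% final) in serum-free RPMI 1640/F12, with the same dose re-added at 24 h, for 48 h. Resazurin (0.05%) added for 2 h in the dark at room temperature. Fluorescence read at ex 560/em 590 nm and expressed as % of untreated control, mean ± SEM, N = 4.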"}, "[2]": {"target": "T1, purified porcine liver PMPMEase (Sus scrofa, UniProt Q29550)", "T1 sequence (Q29550 19-566)": "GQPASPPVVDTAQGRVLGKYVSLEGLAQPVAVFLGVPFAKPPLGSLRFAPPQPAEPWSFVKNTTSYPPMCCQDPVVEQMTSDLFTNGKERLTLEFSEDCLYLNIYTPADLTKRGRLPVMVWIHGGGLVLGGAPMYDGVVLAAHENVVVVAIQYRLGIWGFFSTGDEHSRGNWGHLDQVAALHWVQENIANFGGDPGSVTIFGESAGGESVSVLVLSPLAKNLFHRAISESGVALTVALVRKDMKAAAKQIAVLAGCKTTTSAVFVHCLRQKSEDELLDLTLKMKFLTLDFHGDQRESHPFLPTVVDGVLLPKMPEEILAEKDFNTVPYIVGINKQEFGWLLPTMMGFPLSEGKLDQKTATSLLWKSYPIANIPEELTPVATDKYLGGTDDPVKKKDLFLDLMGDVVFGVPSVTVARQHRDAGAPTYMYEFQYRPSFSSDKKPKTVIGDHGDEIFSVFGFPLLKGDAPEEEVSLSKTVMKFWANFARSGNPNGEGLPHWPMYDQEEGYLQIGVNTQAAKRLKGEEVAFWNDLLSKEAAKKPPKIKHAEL", "experiment": "Inhibition of purified porcine liver PMPMEase", "assay_type": "biochemical", "settings": "for residual enzyme activity (suppressed to) / inhibition of PMPMEase: fragrance 1 mM, PMPMEase 5 µg, 1 mM RD-PNB, 1 h; for residual enzyme activity (suppressed to): % of uninhibited control", "method_in_brief": "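Single-concentration screen: test compound 1 mM in DMSO was incubated with 5 µg purified pig liver PMPMEase and 1 mM RD-PNB substrate for 1 h in 100 mM Tris–HCl, pH 7.4, at 37°C. Stopped with methanol, chilled on ice, and centrifuged at 5000 × g for 5 min. Residual activity was measured by reversed-phase HPLC of the supernatant, as % of uninhibited control, N = 3.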"}, "[3]": {"tested_on": "human neuroblastoma SH-SY5Y cells", "experiment": "Cell viability", "assay_type": "cell-based", "settings": "for cell degeneration: SH-SY5Y cells, 1–200 µM, 48 h", "method_in_brief": "as §1, with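 “SH-SY5Y neuroblastoma” for “A549”, “plated” for “seeded”, “Exposed in serum-free DMEM/F12 to” for “Treated with”, “final), re-dosed identically” for “final) in serum-free RPMI 1640/F12, with the same dose re-added”, “nm” for “nm and expressed”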"}, "[4]": {"tested_on": "human lung cancer A549 cells", "experiment": "Apoptosis assay", "assay_type": "cell-based", "settings": "0–10 µM, serum-free medium", "method_in_brief": "(§2)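 Treatment at 0–10 µM in serum-free medium at 37°C in 5% CO2/95% humidified air, one addition per well. Exposure is 24 h per methods and 48 h per figure legend. A549 were seeded at 2 × 10^5 per well and SH-SY5Y at 3 × 10^5 per well in 24-well plates. Stained in the dark with EB/AO 10 µg/mL for 15 min and viewed at 400× with 480/30 nm excitation. Green nuclei were scored live, condensed or fragmented orange chromatin apoptotic, and normal orange nuclei necrotic.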"}, "[5]": {"tested_on": "human neuroblastoma SH-SY5Y cells", "experiment": "Apoptosis assay", "assay_type": "cell-based", "settings": "0–10 µM, serum-free medium", "method_in_brief": "as §2"}, "[6]": {"settings": "purified porcine liver PMPMEase, RD-PNB substrate"}},
  "note": "pEC50, pIC50, pKi: −log10 of the molar value. Entries after “also recorded” stand apart in the source; their conditions may differ. Where two headings read alike, the source gives them in different places.",
  "data": [
    {"smiles": "CC1COCc2cc3c(cc21)C(C)(C)C(C)C3(C)C", "note": "(stereo not drawn) [Galaxolide]", "values": [
      {"measurement": "cell degeneration", "setting": "[1]", "result": "significant degeneration"},
      {"measurement": "pEC50", "setting": "[1]; Homo sapiens, A549, read-out: EC50 cell degeneration", "result": 4.24},
      {"measurement": "pKi", "setting": "[2]", "result": 4.96},
      {"measurement": "residual enzyme activity (suppressed to)", "setting": "[2]", "result": "less than 25%"},
      {"measurement": "pEC50", "setting": "[3]; Homo sapiens, SH-SY5Y, read-out: EC50 cell degeneration", "result": 4.59},
      {"measurement": "cell degeneration", "setting": "[3]", "result": "significant degeneration"},
      {"measurement": "apoptosis (AO/EB staining, words)", "setting": "[4]", "result": "induced apoptosis"},
      {"measurement": "apoptosis (AO/EB staining, words)", "setting": "[5]", "result": "induced apoptosis"}
    ]},
    {"smiles": "O=C1CCCCCCCCCCCCCCO1", "note": "[ω-Pentadecalactone, ω-pentadecalactone]", "values": [
      {"measurement": "residual enzyme activity (suppressed to)", "setting": "[2]", "result": "less than 25%"},
      {"measurement": "pKi", "setting": "[2]; [6]", "result": 4.34}
    ]},
    {"smiles": "CCCCC=O", "note": "[Pentanal, pentanal]", "values": [
      {"measurement": "pKi", "setting": "[2]", "result": 3.76},
      {"measurement": "pIC50", "setting": "[2]; IC50, purified porcine liver PMPMEase, value as worded in text", "result": "< 3.00"},
      {"measurement": "inhibition of PMPMEase", "setting": "[2]", "result": 60, "unit": "%"},
      {"measurement": "residual enzyme activity (suppressed to)", "setting": "[2]", "result": "less than 25%"}
    ]},
    {"smiles": "CC1=C(C=O)C(C)(C)CCC1", "note": "[β-Cyclocitral, β-cyclocitral]", "values": [
      {"measurement": "residual enzyme activity (suppressed to)", "setting": "[2]", "result": "less than 25%"},
      {"measurement": "pKi", "setting": "[2]; [6]", "result": 5.40}
    ]},
    {"smiles": "CCCCCCCCC1CCC(=O)O1", "note": "(stereo not drawn) [Dodecalactone, γ-dodecalactone]", "values": [
      {"measurement": "residual enzyme activity (suppressed to)", "setting": "[2]", "result": "less than 25%"},
      {"measurement": "pKi", "setting": "[2]; [6]", "result": 4.92}
    ]},
    {"smiles": "CC(=O)c1cc2c(cc1C)C(C)(C)C(C)CC2(C)C", "note": "(stereo not drawn) [Tonalide]", "values": [
      {"measurement": "cell degeneration", "setting": "[1]", "result": "significant degeneration"},
      {"measurement": "pEC50", "setting": "[1]; read-out: EC50 cell degeneration, lung cancer A549 cells, resazurin reduction", "result": 4.85},
      {"measurement": "residual enzyme activity (suppressed to)", "setting": "[2]", "result": "less than 25%"},
      {"measurement": "pKi", "setting": "[2]; [6]", "result": 4.85},
      {"measurement": "cell degeneration", "setting": "[3]", "result": "significant degeneration"},
      {"measurement": "apoptosis (AO/EB staining, words)", "setting": "[4]", "result": "apoptosis was observed in a concentration-dependent manner; also recorded: induced apoptosis"},
      {"measurement": "apoptosis (AO/EB staining, words)", "setting": "[5]", "result": "apoptosis was observed in a concentration-dependent manner; also recorded: induced apoptosis"}
    ]},
    {"smiles": "CCCCC1CCCCC(=O)O1", "note": "(stereo not drawn) [ε-decalactone]", "values": [
      {"measurement": "inhibition of PMPMEase", "setting": "[2]", "result": 30, "unit": "%"},
      {"measurement": "residual enzyme activity (suppressed to)", "setting": "[2]", "result": "less than 25%"}
    ]}
  ]
}
